Data taken from paper PMC3237191 (FEBS letters, 2011).

Tests used:
DGKε (DGKε-His6) [1] = target: T1, DGKε (DGKε-His6) (Homo sapiens, UniProt P52429); test: Triton X-100/DOPC mixed micelle assay with [γ-32P]-ATP; format: biochemical; conditions: 0.1 mM ATP; 15 mM Triton X-100; 22.5 mol% DOPC; lysate
T1 sequence (P52429 1-567): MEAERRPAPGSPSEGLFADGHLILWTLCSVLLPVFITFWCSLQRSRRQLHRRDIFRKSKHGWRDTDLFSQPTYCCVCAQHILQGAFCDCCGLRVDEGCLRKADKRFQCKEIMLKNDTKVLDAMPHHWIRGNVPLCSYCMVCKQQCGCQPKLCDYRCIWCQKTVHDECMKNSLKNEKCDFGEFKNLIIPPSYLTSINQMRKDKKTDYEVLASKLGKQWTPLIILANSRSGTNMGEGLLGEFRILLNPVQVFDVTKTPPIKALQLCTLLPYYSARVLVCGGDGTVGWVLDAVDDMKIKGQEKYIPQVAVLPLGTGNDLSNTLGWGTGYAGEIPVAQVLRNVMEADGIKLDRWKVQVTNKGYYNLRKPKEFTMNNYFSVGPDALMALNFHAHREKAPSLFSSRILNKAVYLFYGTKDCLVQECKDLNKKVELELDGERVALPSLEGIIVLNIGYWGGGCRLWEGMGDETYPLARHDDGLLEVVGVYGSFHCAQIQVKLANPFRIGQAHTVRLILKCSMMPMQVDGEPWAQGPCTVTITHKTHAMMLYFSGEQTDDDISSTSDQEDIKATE
How it was run: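 Enzyme is the 100,000 g supernatant (30 min, 4 °C) of baculovirus-infected Sf21 cells expressing human DGKε-His6. Cells were lysed 10 min on ice in 1% NP-40, 20 mM Tris-HCl pH 7.5, 150 mM NaCl, 1 mM EDTA, phosphatase and protease inhibitors, then sonicated 5 min. DAG substrate was dried with DOPC into lipid films for the micelles, and DAG level was varied. Run in triplicate. Vmax and Km come from nonlinear regression of v0 versus [S] and from Hanes plots.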

DGKε (DGKε-His6) [2] = target: T1, DGKε (DGKε-His6); test: Triton X-100/DOPC mixed micelle assay with [γ-32P]-ATP, nonlinear regression; format: biochemical; conditions: competitive; substrate 18:0/20:4-DAG; 0.1 mM ATP; 15 mM Triton X-100; lysate
How it was run: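 DGKε-His6 was taken from the high-speed supernatant of NP-40-lysed, sonicated Sf21 cells infected with baculovirus. It phosphorylated 18:0/20:4-DAG or 20:4/20:4-DAG in Triton X-100/DOPC mixed micelles with [γ-32P]-ATP, with a phosphatidic acid species added as inhibitor. PA stock levels were set from measured phosphate content. Ki was fitted by nonlinear regression to a competitive inhibition model.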

Compound | Km (mol%) (DGKε (DGKε-His6) [1]) | Ki, mol% (DGKε (DGKε-His6) [2])
CCCCC/C=C\C/C=C\CCCCCCCC(=O)OC[C@H](CO)OC(=O)CCCCCCC/C=C\C/C=C\CCCCC [18:2/18:2-DAG] | 3.5 ± 0.4 mol% | 
CCCCC/C=C\C/C=C\C/C=C\C/C=C\CCCC(=O)OC[C@H](CO)OC(=O)CCC/C=C\C/C=C\C/C=C\C/C=C\CCCCC [20:4/20:4-DAG, 1,2-diarachidonoyl-DAG] | 2.0 ± 0.7 mol% | 
CCCCC/C=C\C/C=C\C/C=C\C/C=C\CCCC(=O)OC[C@H](COP(=O)(O)O)OC(=O)CCC/C=C\C/C=C\C/C=C\C/C=C\CCCCC [20:4/20:4-PA] |  | 4.4 ± 1.0 mol%
CCCCC/C=C\C/C=C\C/C=C\C/C=C\CCCC(=O)O[C@@H](CO)COC(=O)CCCCCCCCCCCCCCCCC [18:0/20:4-DAG, 1-stearoyl-2-arachidonoyl-DAG] | 2.0 ± 0.7 mol% | 
